In brackets after ≈: the same amount, converted by molar mass.
Key:
Streptococcus pneumoniae = assay: Minimum inhibitory concentration required against Streptococcus pneumoniae; format: functional
Outline: (§1)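 MICs against aerobic bacteria were determined by broth microdilution as recommended by NCCLS. Each compound was tested once against each strain. Standard error per run is 1 dilution.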

[1] = Minimum inhibitory concentration required against […] faecalis ATCC strain was determined; format: functional; details: Enterococcus faecalis; outline: as §1
[2] = biological target: T1, Holo-[acyl-carrier-protein] synthase (Bacillus subtilis (strain 168), UniProt P96618); assay: In vitro inhibitory activity against Holo-[acyl-carrier-protein] synthase was determined using Bacillus subtilis GST-Acp-HTRFassay
T1 sequence (P96618 whole entry): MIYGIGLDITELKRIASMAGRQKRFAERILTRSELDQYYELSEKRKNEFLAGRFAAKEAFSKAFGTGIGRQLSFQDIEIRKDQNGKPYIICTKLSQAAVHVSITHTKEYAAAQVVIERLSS
Outline: (§2)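 B. subtilis AcpS at 15 ng/mL was incubated with biotin-CoA and GST-ACP as acceptor. Buffer was 50 mM Tris·HCl pH 8.0 with 7.5 mM MgCl2, 3.75 mM DTT, 0.0375% Tween-20 and BSA. The reaction ran 3 h at room temperature. It was stopped with EDTA/KF containing europium cryptate anti-GST antibody plus streptavidin–allophycocyanin, and read by HTRF. Standard error per run is 10%.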

Bacillus subtilis = assay: Minimum inhibitory concentration required against Bacillus subtilis was determined; format: functional; outline: as §1
Enterococcus faecalis = assay: Minimum inhibitory concentration required against Enterococcus faecalis VRE strain was determined; format: functional; outline: as §1
[3] = biological target: T1, Holo-[acyl-carrier-protein] synthase; assay: In vitro inhibitory activity against acyl carrier protein synthase (AcpS) in Bacillus subtilis GST-Acp-HTRFassay; outline: as §2

| SMILES | MIC (Streptococcus pneumoniae) [µM] | MIC [1] [µM] | IC50 [2] [nM] | MIC (Bacillus subtilis) [µM] | MIC (Enterococcus faecalis) [µM] | IC50 [3] [nM] |
| --- | --- | --- | --- | --- | --- | --- |
| O=C(O)c1cc(Br)ccc1/N=C/c1nc(-c2ccc(C(F)(F)F)c(F)c2)oc1O | 12.5 (≈ 5.91 µg/mL) | 25 (≈ 11.8 µg/mL) | 1500 | 50 (≈ 23.7 µg/mL) | 25 (≈ 11.8 µg/mL) | – |
| O=C(O)c1cc(Cl)ccc1/N=C/c1nc(-c2ccc(C(F)(F)F)c(F)c2)oc1O | 12.5 (≈ 5.36 µg/mL) | 50 (≈ 21.4 µg/mL) | 1100 | 50 (≈ 21.4 µg/mL) | 50 (≈ 21.4 µg/mL) | – |
| O=C(O)c1cc(F)ccc1/N=C/c1nc(-c2ccc(C(F)(F)F)cc2)oc1O | 100 (≈ 39.4 µg/mL) | 100 (≈ 39.4 µg/mL) | 1900 | 200 (≈ 78.9 µg/mL) | 200 (≈ 78.9 µg/mL) | – |
| CC(=O)Nc1ccc(/N=C/c2nc(-c3ccc(C(F)(F)F)c(F)c3)oc2O)c(C(=O)O)c1 | 200 (≈ 90.3 µg/mL) | > 200 | 130 | > 200 | > 200 | – |
| Cc1ccc(/N=C/c2nc(-c3ccc(C(F)(F)F)cc3)oc2O)c(C(=O)O)c1 | 100 (≈ 39 µg/mL) | > 200 | 830 | 100 (≈ 39 µg/mL) | 100 (≈ 39 µg/mL) | – |
| O=C(O)c1cc(I)ccc1/N=C/c1nc(-c2ccc(Cl)cc2)oc1O | 12.5 (≈ 5.86 µg/mL) | 25 (≈ 11.7 µg/mL) | 1300 | 200 (≈ 93.7 µg/mL) | 50 (≈ 23.4 µg/mL) | – |
| O=C(O)c1cc(Br)c(Cl)cc1/N=C/c1nc(-c2ccc(Cl)cc2)oc1O | – | > 200 | > 20000 | > 200 | – | – |
| Cc1ccc(/N=C/c2nc(-c3cccc(OC(F)(F)F)c3)oc2O)c(C(=O)O)c1 | 25 (≈ 10.2 µg/mL) | 200 (≈ 81.3 µg/mL) | – | 25 (≈ 10.2 µg/mL) | 100 (≈ 40.6 µg/mL) | 4400 |
| O=C(O)c1ccccc1/N=C/c1nc(-c2ccc(Cl)cc2)oc1O | > 200 | > 200 | 15000 | > 200 | > 200 | – |
| O=C(O)c1cc(Br)ccc1/N=C/c1nc(-c2cccc(OC(F)(F)F)c2)oc1O | 12.5 (≈ 5.89 µg/mL) | 50 (≈ 23.6 µg/mL) | 15000 | 25 (≈ 11.8 µg/mL) | 25 (≈ 11.8 µg/mL) | – |
| COc1ccc(-c2nc(/C=N/c3ccc(F)cc3C(=O)O)c(O)o2)cc1 | – | > 200 | > 20000 | > 200 | – | – |
| O=C(O)c1cc(Cl)ccc1/N=C/c1nc(-c2cccc(OC(F)(F)F)c2)oc1O | 25 (≈ 10.7 µg/mL) | 100 (≈ 42.7 µg/mL) | 20000 | 50 (≈ 21.3 µg/mL) | 50 (≈ 21.3 µg/mL) | – |
| O=C(O)c1ccccc1/N=C/c1nc(-c2ccccc2)oc1O | – | – | > 20000 | – | – | – |
| Cc1ccc(/N=C/c2nc(-c3ccc(C(F)(F)F)c(F)c3)oc2O)c(C(=O)O)c1 | 25 (≈ 10.2 µg/mL) | 100 (≈ 40.8 µg/mL) | 270 | 25 (≈ 10.2 µg/mL) | 100 (≈ 40.8 µg/mL) | – |
| O=C(O)c1cc(F)ccc1/N=C/c1nc(-c2ccc(Cl)cc2)oc1O | 200 (≈ 72.1 µg/mL) | 100 (≈ 36.1 µg/mL) | 2100 | > 200 | 100 (≈ 36.1 µg/mL) | – |
| O=C(O)c1cc(Br)ccc1/N=C/c1nc(-c2ccc(Cl)cc2)oc1O | 100 (≈ 42.2 µg/mL) | 100 (≈ 42.2 µg/mL) | 3400 | > 200 | 200 (≈ 84.3 µg/mL) | – |
| O=C(O)c1cc(Br)c(Cl)cc1/N=C/c1nc(-c2ccc(C(F)(F)F)cc2)oc1O | 100 (≈ 49 µg/mL) | 100 (≈ 49 µg/mL) | 2000 | > 200 | 50 (≈ 24.5 µg/mL) | – |
